From ChEMBL document CHEMBL1629571, “High prevalence of plasmid-mediated quinolone resistance determinants qnr, aac(6')-Ib-cr, and qepA among ceftiofur-resistant Enterobacteriaceae isolates from companion and food-producing animals” (2009)
Values after ≈ are worked out from the molar mass of the structure shown.

Legend:
[1] = system: Escherichia coli; assay: Antimicrobial activity against Escherichia coli J53 by agar dilution method; format: functional
[2] = system: Escherichia coli; assay: Antimicrobial activity against Escherichia coli J53 transformed with pHND1 carrying DHA-1 gene by agar dilution method; format: functional
Summary of the method: (§1)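 Transconjugants came from liquid mating of qnr-positive donors into E. coli J53Azi^r. They were selected on tryptic soy agar with sodium azide (100 μg/ml) plus sulfamethoxazole (300 μg/ml) or ampicillin (100 μg/ml). MICs were determined by CLSI agar dilution, with E. coli ATCC 25922 as the quality control strain.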

[3] = system: Escherichia coli; assay: Antimicrobial activity against Escherichia coli J53 transformed with pHND2 carrying qnrB6 and CTX-M-9G genes by agar dilution method
[4] = system: Escherichia coli; assay: Antimicrobial activity against Escherichia coli J53 transformed with pHND3 carrying qnrB6 gene by agar dilution method; format: functional; summary of the method: as §1
[5] = system: Citrobacter freundii; assay: Antimicrobial activity against Citrobacter freundii D26 expressing qnrB6 and CTX-M-9G genes by agar dilution method; format: functional
Summary of the method: (§2)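 Agar dilution MICs per CLSI guidelines, with E. coli ATCC 25922 as the quality-control strain. Isolates were ceftiofur-resistant (MIC ≥ 8 μg/ml) Enterobacteriaceae from diseased companion or food-producing animals in Guangdong, China. They were identified biochemically and with Biolog Microlog, and PMQR and β-lactamase genes were typed by PCR and sequencing.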

[6] = system: Klebsiella pneumoniae; assay: Antimicrobial activity against Klebsiella pneumoniae D10 expressing aac(6')-Ib-cr, qnrB4, CTX-M-1G and DHA-1 genes by agar dilution method; format: functional
[7] = system: Escherichia coli; assay: Antimicrobial activity against Escherichia coli J53 transformed with pHNDU1 carrying qnrB6 gene by agar dilution method; format: functional; summary of the method: as §1
[8] = system: Escherichia coli; assay: Antimicrobial activity against Escherichia coli PA11 expressing aac(6')-Ib-cr, qnrS1 and qepA genes by agar dilution method; format: functional; summary of the method: as §2
[9] = system: Escherichia coli; assay: Antimicrobial activity against Escherichia coli Du19 expressing qnrB6 and CTX-M-9G genes by agar dilution method; format: functional; summary of the method: as §2
[10] = system: Escherichia coli; assay: Antimicrobial activity against Escherichia coli J53 transformed with pHNPA1 carrying qnrB6 gene by agar dilution method
[11] = system: Klebsiella pneumoniae; assay: Antimicrobial activity against Klebsiella pneumoniae D24 expressing qnrB6 and CTX-M-9G genes by agar dilution method
[12] = system: Escherichia coli; assay: Antimicrobial activity against Escherichia coli J53 transformed with pHND1 carrying DHA-1 gene by Etest; format: functional
[13] = system: Escherichia coli; assay: Antimicrobial activity against Escherichia coli J53 transformed with pHNDU1 carrying qnrB6 gene by Etest; format: functional
[14] = system: Escherichia coli; assay: Antimicrobial activity against Escherichia coli PA11 expressing aac(6')-Ib-cr, qnrS1 and qepA genes by Etest; format: functional
[15] = system: Citrobacter freundii; assay: Antimicrobial activity against Citrobacter freundii D26 expressing qnrB6 and CTX-M-9G genes by Etest; format: functional
[16] = system: Escherichia coli; assay: Antimicrobial activity against Escherichia coli Du19 expressing qnrB6 and CTX-M-9G genes by Etest; format: functional
[17] = system: Escherichia coli; assay: Antimicrobial activity against Escherichia coli J53 transformed with pHND2 carrying qnrB6 and CTX-M-9G genes by Etest; format: functional
[18] = system: Klebsiella pneumoniae; assay: Antimicrobial activity against Klebsiella pneumoniae D10 expressing aac(6')-Ib-cr, qnrB4, CTX-M-1G and DHA-1 genes by Etest; format: functional
[19] = system: Klebsiella pneumoniae; assay: Antimicrobial activity against Klebsiella pneumoniae D24 expressing aac(6')-Ib-cr and CTX-M-9G genes by Etest
[20] = system: Escherichia coli; assay: Antimicrobial activity against Escherichia coli Chi197 expressing aac(6')-Ib-cr and CTX-M-9G genes by agar dilution method
[21] = system: Escherichia coli; assay: Antimicrobial activity against Escherichia coli D71 expressing qepA, CTX-M-1G and CTX-M-9G genes by agar dilution method
[22] = system: Escherichia coli; assay: Antimicrobial activity against Escherichia coli PA14 expressing aac(6')-Ib-cr and qepA genes by agar dilution method
[23] = system: Escherichia coli; assay: Antimicrobial activity against Escherichia coli PA09 expressing aac(6')-Ib-cr gene by agar dilution method
[24] = system: Klebsiella pneumoniae; assay: Antimicrobial activity against Klebsiella pneumoniae C1 expressing aac(6')-Ib-cr gene by agar dilution method
[25] = system: Escherichia coli; assay: Antimicrobial activity against Escherichia coli P498 expressing qnrS1 gene by agar dilution method
[26] = system: Klebsiella pneumoniae; assay: Antimicrobial activity against Klebsiella pneumoniae C7 expressing aac(6')-Ib-cr gene by agar dilution method

Row | Compound | MIC [1] | MIC [2] | MIC [3] | MIC [4] | MIC [5] | MIC [6] | MIC [7] | MIC [8] | MIC [9] | MIC [10] | MIC [11] | also measured
1 | CO/N=C(\C(=O)N[C@@H]1C(=O)N2C(C(=O)[O-])=C(C[n+]3cccc4c3CCCC4)CS[C@H]12)c1csc(N)n1 [CEFQUINOME] | 0.06 µg/mL (≈ 0.114 µM) | 0.06 µg/mL (≈ 0.114 µM) | 8 µg/mL (≈ 15.1 µM) | 0.06 µg/mL (≈ 0.114 µM) | 64 µg/mL (≈ 121 µM) | 64 µg/mL (≈ 121 µM) | 0.25 µg/mL (≈ 0.473 µM) | 64 µg/mL (≈ 121 µM) | 32 µg/mL (≈ 60.5 µM) | 0.25 µg/mL (≈ 0.473 µM) | 64 µg/mL (≈ 121 µM) | –
2 | CC(C)(O/N=C(\C(=O)N[C@@H]1C(=O)N2C(C(=O)[O-])=C(C[n+]3ccccc3)CS[C@H]12)c1csc(N)n1)C(=O)O [CEFTAZIDIME] | 0.125 µg/mL (≈ 0.229 µM) | 0.25 µg/mL (≈ 0.457 µM) | 1 µg/mL (≈ 1.83 µM) | 0.125 µg/mL (≈ 0.229 µM) | 1 µg/mL (≈ 1.83 µM) | 128 µg/mL (≈ 234 µM) | 0.5 µg/mL (≈ 0.915 µM) | 32 µg/mL (≈ 58.5 µM) | 16 µg/mL (≈ 29.3 µM) | 1 µg/mL (≈ 1.83 µM) | 2 µg/mL (≈ 3.66 µM) | –
3 | O=C(N[C@H](CO)[C@H](O)c1ccc([N+](=O)[O-])cc1)C(Cl)Cl [CHLORAMPHENICOL] | 8 µg/mL (≈ 24.8 µM) | > 128 µg/mL | > 128 µg/mL | 8 µg/mL (≈ 24.8 µM) | 64 µg/mL (≈ 198 µM) | > 128 µg/mL | > 128 µg/mL | > 256 µg/mL | > 128 µg/mL | – | > 128 µg/mL | –
4 | NCC[C@H](O)C(=O)N[C@@H]1C[C@H](N)[C@@H](O[C@H]2O[C@H](CN)[C@@H](O)[C@H](O)[C@H]2O)[C@H](O)[C@H]1O[C@H]1O[C@H](CO)[C@@H](O)[C@H](N)[C@H]1O [AMIKACIN] | 0.5 µg/mL (≈ 0.854 µM) | > 128 µg/mL | 0.5 µg/mL (≈ 0.854 µM) | 1 µg/mL (≈ 1.71 µM) | > 128 µg/mL | > 128 µg/mL | > 128 µg/mL | > 256 µg/mL | > 128 µg/mL | 0.25 µg/mL (≈ 0.427 µM) | 2 µg/mL (≈ 3.42 µM) | –
5 | CCn1cc(C(=O)O)c(=O)c2ccc(C)nc21 [NALIDIXIC ACID] | 4 µg/mL (≈ 17.2 µM) | 16 µg/mL (≈ 68.9 µM) | 16 µg/mL (≈ 68.9 µM) | 4 µg/mL (≈ 17.2 µM) | 128 µg/mL (≈ 551 µM) | > 128 µg/mL | 64 µg/mL (≈ 276 µM) | > 128 µg/mL | > 128 µg/mL | 32 µg/mL (≈ 138 µM) | 64 µg/mL (≈ 276 µM) | –
6 | GENTAMICIN | 0.125 µg/mL | > 128 µg/mL | – | 16 µg/mL | > 128 µg/mL | > 128 µg/mL | > 128 µg/mL | > 256 µg/mL | > 128 µg/mL | – | – | –
7 | CO/N=C(\C(=O)N[C@@H]1C(=O)N2C(C(=O)O)=C(CSC(=O)c3ccco3)CS[C@H]12)c1csc(N)n1 [CEFTIOFUR] | 0.25 µg/mL (≈ 0.477 µM) | 0.5 µg/mL (≈ 0.955 µM) | 64 µg/mL (≈ 122 µM) | 0.25 µg/mL (≈ 0.477 µM) | 128 µg/mL (≈ 244 µM) | 128 µg/mL (≈ 244 µM) | 0.25 µg/mL (≈ 0.477 µM) | > 128 µg/mL | 128 µg/mL (≈ 244 µM) | 0.5 µg/mL (≈ 0.955 µM) | > 128 µg/mL | –
8 | C[C@H]1COc2c(N3CCN(C)CC3)c(F)cc3c(=O)c(C(=O)O)cn1c23.C[C@H]1COc2c(N3CCN(C)CC3)c(F)cc3c(=O)c(C(=O)O)cn1c23.O [LEVOFLOXACIN] | – | – | – | – | – | – | – | – | – | – | – | MIC [12]: 0.25 µg/mL; MIC [13]: 2 µg/mL; MIC [14]: 128 µg/mL; MIC [15]: 2 µg/mL; MIC [16]: 16 µg/mL; MIC [17]: 0.25 µg/mL; MIC [18]: 16 µg/mL
9 | Cc1cc(NS(=O)(=O)c2ccc(N)cc2)no1 [SULFAMETHOXAZOLE] | 16 µg/mL (≈ 63.2 µM) | > 256 µg/mL | > 256 µg/mL | 4 µg/mL (≈ 15.8 µM) | > 256 µg/mL | > 256 µg/mL | 128 µg/mL (≈ 505 µM) | > 256 µg/mL | > 256 µg/mL | > 256 µg/mL | > 256 µg/mL | –
10 | CO/N=C(\C(=O)N[C@@H]1C(=O)N2C(C(=O)O)=C(COC(C)=O)CS[C@H]12)c1csc(N)n1 [CEFOTAXIME] | 0.06 µg/mL (≈ 0.132 µM) | 0.125 µg/mL (≈ 0.274 µM) | 32 µg/mL (≈ 70.3 µM) | 0.06 µg/mL (≈ 0.132 µM) | 64 µg/mL (≈ 141 µM) | 128 µg/mL (≈ 281 µM) | 1 µg/mL (≈ 2.2 µM) | 16 µg/mL (≈ 35.1 µM) | 128 µg/mL (≈ 281 µM) | 0.5 µg/mL (≈ 1.1 µM) | 64 µg/mL (≈ 141 µM) | –
11 | COc1cc(Cc2cnc(N)nc2N)cc(OC)c1OC [TRIMETHOPRIM] | 0.25 µg/mL (≈ 0.861 µM) | > 256 µg/mL | > 256 µg/mL | > 256 µg/mL | > 256 µg/mL | > 256 µg/mL | 0.5 µg/mL (≈ 1.72 µM) | > 256 µg/mL | > 256 µg/mL | > 256 µg/mL | > 256 µg/mL | –
12 | O=C(O)c1cn(C2CC2)c2cc(N3CCNCC3)c(F)cc2c1=O [CIPROFLOXACIN] | – | – | – | – | 4 µg/mL (≈ 12.1 µM) | – | – | > 128 µg/mL | 64 µg/mL (≈ 193 µM) | – | 2 µg/mL (≈ 6.04 µM) | MIC [19]: 2 µg/mL (≈ 6.04 µM); MIC [20]: 64 µg/mL (≈ 193 µM); MIC [21]: 64 µg/mL (≈ 193 µM); MIC [14]: > 128 µg/mL; MIC [15]: 4 µg/mL (≈ 12.1 µM); MIC [22]: > 128 µg/mL; MIC [23]: 64 µg/mL (≈ 193 µM); MIC [24]: 8 µg/mL (≈ 24.1 µM); MIC [25]: 64 µg/mL (≈ 193 µM); MIC [26]: 8 µg/mL (≈ 24.1 µM)
13 | CC1(C)S[C@@H]2[C@H](NC(=O)[C@H](N)c3ccccc3)C(=O)N2[C@H]1C(=O)O [AMPICILLIN] | – | > 128 µg/mL | > 128 µg/mL | > 128 µg/mL | > 128 µg/mL | > 128 µg/mL | 64 µg/mL (≈ 183 µM) | > 256 µg/mL | > 128 µg/mL | > 256 µg/mL | > 128 µg/mL | –
